We go through seven molecules from ChEMBL document CHEMBL1121487, “Fluorinated pyrimidine nucleosides. 4. Synthesis and antitumor testing of a series of 2',5'-dideoxy- and 2',3',5'-trideoxynucleosides of 5-fluorouracil” (1980).

For experiment [1], the system named is Sarcoma-180. As to the kind of experiment: Percent reduction against sarcoma 180J tumor growth in mice when administered intraperitoneally at dose 200 mg/kg. It counts as functional, Mus musculus. The following applies: route intraperitoneal. The method in brief:
(§1)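 Sarcoma 180J tumor model in mice, with eight intraperitoneal doses per schedule (mg/kg ip × 8). Read-out is percent reduction in tumor growth. Toxicity was tracked as the number of surviving mice out of the number tested, with group sizes of 8 to 24 mice.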

Experiment [2] in a line: Antitumor activity against sarcoma 180J infected mice was evaluated as ratio of number of survivors to the number of tested animals at dose 200 mg/kg, ip; 8/8. Format: functional. The method in brief: (§2)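 Mice bearing sarcoma 180J were dosed intraperitoneally eight times (mg/kg per dose, ×8). Read-outs were percent reduction in tumor growth and the number of mice surviving out of the number tested at each dose level. Mouse deaths were taken as toxicity.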

In experiment [3] the test system is Sarcoma-180. As to the kind of experiment: Percent reduction against sarcoma 180J tumor growth in mice when administered intraperitoneally at dose 100 mg/kg. It counts as functional, Mus musculus. The conditions noted are these: route intraperitoneal. The method in brief:
as §1

The subject of experiment [4] is Sarcoma-180. The experiment is described as follows: (§3) Percent reduction against sarcoma 180J tumor growth in mice when administered intraperitoneally at dose 25 mg/kg. It counts as functional, Mus musculus. The following applies: route intraperitoneal. The method in brief:
as §1

Experiment [5] relates to Sarcoma-180. The experiment is described as follows: Percent reduction against sarcoma 180J tumor growth in mice when administered intraperitoneally at dose 50 mg/kg. Format: functional, Mus musculus. The conditions noted are these: route intraperitoneal. The method in brief: as §1
In experiment [6] the test system is Sarcoma-180. As to the kind of experiment: Percent reduction against sarcoma 180J tumor growth in mice when administered intraperitoneally at dose 12.5 mg/kg. It counts as functional, Mus musculus. The following applies: route intraperitoneal. The method in brief: as §1
A short description of experiment [7]: Antitumor activity against sarcoma 180J infected mice was evaluated as ratio of number of survivors to the number of tested animals at dose 25 mg/kg, ip; 16/16. It counts as functional. The method in brief: as §2
A short description of experiment [8]: Antitumor activity against sarcoma 180J infected mice was evaluated as ratio of number of survivors to the number of tested animals at dose 12.5 mg/kg, ip; 8/8. It counts as functional. The method in brief:
as §2

A short description of experiment [9]: Antitumor activity against sarcoma 180J infected mice was evaluated as ratio of number of survivors to the number of tested animals at dose 200 mg/kg, ip; 11/16. It counts as functional. The method in brief: as §2
Experiment [10] can be described thus: Antitumor activity against sarcoma 180J infected mice was evaluated as ratio of number of survivors to the number of tested animals at dose 100 mg/kg, ip; 18/24. Format: functional. The method in brief: as §2
Experiment [11] can be described thus: Antitumor activity against sarcoma 180J infected mice was evaluated as ratio of number of survivors to the number of tested animals at dose 50 mg/kg, ip; 16/16. It counts as functional. The method in brief: as §2
Experiment [12] in a line: Antitumor activity against sarcoma 180J infected mice was evaluated as ratio of number of survivors to the number of tested animals at dose 200 mg/kg, ip; 15/16.
Experiment [13] can be described thus: Antitumor activity against sarcoma 180J infected mice was evaluated as ratio of number of survivors to the number of 8 tested animals at dose 200 mg/kg, ip; 8/8. Format: functional. The method in brief:
as §2

A short description of experiment [14]: Antitumor activity against sarcoma 180J infected mice was evaluated as ratio of number of survivors to the number of tested animals at dose 200 mg/kg, ip; 12/16. It counts as functional. The method in brief: as §2
Experiment [15] can be described thus: Antitumor activity against sarcoma 180J infected mice was evaluated as ratio of number of survivors to the number of tested animals at dose 100 mg/kg, ip; 15/16. Format: functional. The method in brief:
as §2

Experiment [16] is described as follows: Antitumor activity against sarcoma 180J infected mice was evaluated as ratio of number of survivors to the number of tested animals at dose 100 mg/kg, ip; 7/8. It counts as functional. The method in brief:
as §2

For experiment [17], the system named is Sarcoma-180. The experiment is described as follows: Percent reduction against sarcoma 180J tumor growth in mice when administered intraperitoneally at dose 40 mg/kg. Format: functional, Mus musculus. The conditions noted are these: route intraperitoneal. The method in brief: as §2
The nature of experiment [18]: as §3. It counts as functional, Mus musculus. The conditions noted are these: route intraperitoneal. The method in brief:
as §2

Experiment [19] in a line: Antitumor activity against sarcoma 180J infected mice was evaluated as ratio of number of survivors to the number of tested animals at dose 25 mg/kg, ip; 22/22. Format: functional. The method in brief: as §2
Experiment [20] in a line: Antitumor activity against sarcoma 180J infected mice was evaluated as ratio of number of survivors to the number of tested animals at dose 40 mg/kg, ip; 17/24. It counts as functional. The method in brief: as §2

Molecule `C[C@H]1O[C@@H](n2cc(F)c(=O)[nH]c2=O)C[C@H]1O` came in with a Reduction in the experiment on Sarcoma-180 [1] of 6%. The Ratio in [2] came to 8.
As for `O=c1[nH]c(=O)n([C@H]2C[C@H](O)[C@@H](CO)O2)cc1F` [FLOXURIDINE], the Reduction with Sarcoma-180 [3] is 93%; with Sarcoma-180 [1], 93%; with Sarcoma-180 [4] it was 61%; in the experiment with Sarcoma-180 [5], 85%; in the experiment with Sarcoma-180 [6], 26%. Also, the Ratio was 16 in experiment [7]; 8 in [8]; 11 in [9]; 18 in experiment [10]; 16 in experiment [11].
As to `C[C@H]1O[C@@H](n2cc(F)c(=O)[nH]c2=O)C[C@@H]1O`, in the experiment with Sarcoma-180 [1], the Reduction was determined as 0%. Moreover, the Ratio in [12] is 15.
In turn, `C[C@H]1O[C@@H]2C[C@H]1Oc1ncc(F)c(=O)n12` returned a Reduction in the experiment on Sarcoma-180 [1] of 28%. Moreover, in experiment [13], the Ratio stood at 8.
`O=c1[nH]c(=O)n(C2CCCO2)cc1F` (stereo not drawn) [TEGAFUR]: the Reduction in the experiment on Sarcoma-180 [3] was 46%; with Sarcoma-180 [1], 81%. Besides, the Ratio came out at 12 in [14] and 15 in experiment [15].
For `CC1CC[C@H](n2cc(F)c(=O)[nH]c2=O)O1` (stereo partly drawn), the Reduction is 35% in the experiment with Sarcoma-180 [3] and 81% with Sarcoma-180 [1]. For the same molecule, the Ratio in experiment [14] amounted to 12; in [16], 7.
As for `O=c1[nH]cc(F)c(=O)[nH]1` [FLUOROURACIL], the values for the Reduction (in the experiment with Sarcoma-180 [17]; in experiment [18]) were 87% and 38%, respectively. The Ratio in [19] was 22; in [20] it was 17.
